Values after ≈ are worked out from the molar mass of the structure shown.
Key:
Nav1.5 (late current) = Nav1.5 (late current) (Homo sapiens, UniProt Q14524); assay: Inhibition of recombinant human Nav1.5 late expressed in human HEK293 cells at 100 uM in presence of ATXII by automated Qpatch clamp assay relative to contro; assay type: ADME, cell-based; conditions: HEK293 cells expressing recombinant human Nav1.5
[1] = Growth inhibition of human K/VP.5 cells incubated for 48 hrs by NBTI cell counting analysis; assay type: functional; conditions: K562, 48 h
Staphylococcus aureus [2] = assay: Antibacterial activity against Staphylococcus aureus 3527 by CLSI method; assay type: functional
CYP2C9 = CYP2C9 (Homo sapiens, UniProt P11712); assay: Inhibition of CYP2C9 (unknown origin) at 10 uM relative to control; assay type: ADME
[3] = Cmax in ICR (CD-1) mouse at 50 mg/kg, po measured up to 1440 mins by LC-MS/MS analysis; assay type: ADME, organism-based; parameters: route oral, dose 50 mg/kg, time <=1440; conditions: in vivo
In short: (§1)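 Male ICR (CD-1) mice, 22 ± 2 g, given the free base in DMSO/Solutol HS-15/0.9% NaCl (5/5/90, v/v/v), IV at 10 mg/kg or PO at 50 mg/kg; 24 mice per route, three per timepoint. Plasma was taken by cardiac puncture at 3–1440 min (IV) or 10–1440 min (PO), measured by LC-MS/MS, and parameters were derived by noncompartmental analysis.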

[4] = Metabolic stability in CD1 mouse microsomes assessed as half life; assay type: ADME, Microsome
Klebsiella pneumoniae = assay: Antibacterial activity against Klebsiella pneumoniae isolates by CLSI method; assay type: functional
Cytochrome P450 1A2 = Cytochrome P450 1A2 (Homo sapiens, UniProt P05177); assay: Inhibition of CYP1A2 (unknown origin); assay type: ADME
Sequence of Cytochrome P450 1A2 (P05177 whole entry): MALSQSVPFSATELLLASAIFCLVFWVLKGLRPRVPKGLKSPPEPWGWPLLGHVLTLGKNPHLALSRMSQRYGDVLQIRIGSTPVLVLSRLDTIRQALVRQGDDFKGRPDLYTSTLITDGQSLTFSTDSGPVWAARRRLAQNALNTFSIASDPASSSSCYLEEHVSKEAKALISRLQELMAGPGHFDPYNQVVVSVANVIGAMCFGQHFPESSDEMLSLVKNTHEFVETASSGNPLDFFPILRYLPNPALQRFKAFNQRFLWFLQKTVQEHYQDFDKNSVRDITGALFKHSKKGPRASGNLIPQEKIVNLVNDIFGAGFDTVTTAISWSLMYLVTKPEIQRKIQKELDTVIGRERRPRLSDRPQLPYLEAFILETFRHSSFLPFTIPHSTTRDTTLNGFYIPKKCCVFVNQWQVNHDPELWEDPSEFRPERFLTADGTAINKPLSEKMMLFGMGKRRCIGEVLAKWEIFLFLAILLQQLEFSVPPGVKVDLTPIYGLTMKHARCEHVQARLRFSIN

[5] = molecular target: 5-hydroxytryptamine receptor 2B (Homo sapiens) (UniProt P41595); assay: Displacement of [3H]Lysergic acid diethylamide from human recombinant 5HT2B receptor expressed in CHO-K1 cells at 100 uM by radioligand binding assay; assay type: cell-based
[6] = AUClast in ICR (CD-1) mouse at 50 mg/kg, po measured up to 1440 mins by LC-MS/MS analysis; assay type: ADME, organism-based; parameters: route oral, dose 50 mg/kg, time <=1440; conditions: in vivo; in short: as §1
Cytochrome P450 2C8 = Cytochrome P450 2C8 (Homo sapiens, UniProt P10632); assay: Inhibition of CYP2C8 (unknown origin); assay type: ADME
Sequence of Cytochrome P450 2C8 (P10632 whole entry): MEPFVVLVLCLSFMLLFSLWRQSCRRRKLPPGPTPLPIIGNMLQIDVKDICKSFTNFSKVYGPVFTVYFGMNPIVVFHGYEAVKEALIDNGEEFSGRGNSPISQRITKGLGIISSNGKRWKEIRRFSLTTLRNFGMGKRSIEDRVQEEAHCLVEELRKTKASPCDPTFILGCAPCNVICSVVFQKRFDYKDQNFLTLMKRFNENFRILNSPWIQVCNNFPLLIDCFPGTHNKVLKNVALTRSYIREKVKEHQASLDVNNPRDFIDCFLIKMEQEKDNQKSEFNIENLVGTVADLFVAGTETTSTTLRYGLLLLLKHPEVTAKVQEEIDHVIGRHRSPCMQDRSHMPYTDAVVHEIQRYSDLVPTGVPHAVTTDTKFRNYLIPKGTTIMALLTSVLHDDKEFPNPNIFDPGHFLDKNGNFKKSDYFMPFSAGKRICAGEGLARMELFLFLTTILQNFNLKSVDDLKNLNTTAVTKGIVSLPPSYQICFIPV

[7] = Metabolic stability in human microsomes assessed as half life; assay type: ADME, Microsome
In short: (§2)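 Run at RTI International. Covers plasma protein binding (mouse, human; percent free), CACO-2 permeability and efflux, and microsomal stability (mouse and human microsomes) giving half-life.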

[8] = molecular target: DNA gyrase (Staphylococcus aureus) (UniProt P0A0K8+P20831); assay: Inhibition of Staphylococcus aureus DNA Gyrase assessed as reduction in supercoiling pBR322 DNA by measuring induction of single strand breaks by ethidium bromide staining based agarose gel electrophoresis; assay type: protein-complex assay; conditions: dose 1-100 µM
In short: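 Gyrase-mediated cleavage of negatively supercoiled pBR322 ran for 30 min at 37 °C with compound at 0.5–200 μM. Single- and double-strand break products were quantified from gel lane fluorescence, corrected for differential emission of supercoiled versus linear DNA.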

THP-1 = assay: Cytotoxicity against human THP-1 cells; assay type: cell-based
In short: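 THP-1, HepG2 and HeLa cells were exposed to compound from 128 to 0.0625 μg/mL. IC50 was obtained by nonlinear regression of the inhibition curves.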

Nav1.5 = Nav1.5 (Homo sapiens, UniProt Q14524); assay: Inhibition of recombinant human Nav1.5 expressed in human HEK293 cells at 100 uM measured at peak current by automated Qpatch clamp assay relative to control; assay type: ADME, cell-based; conditions: HEK293 cells expressing recombinant human Nav1.5
Sequence of Nav1.5 (Q14524 whole entry): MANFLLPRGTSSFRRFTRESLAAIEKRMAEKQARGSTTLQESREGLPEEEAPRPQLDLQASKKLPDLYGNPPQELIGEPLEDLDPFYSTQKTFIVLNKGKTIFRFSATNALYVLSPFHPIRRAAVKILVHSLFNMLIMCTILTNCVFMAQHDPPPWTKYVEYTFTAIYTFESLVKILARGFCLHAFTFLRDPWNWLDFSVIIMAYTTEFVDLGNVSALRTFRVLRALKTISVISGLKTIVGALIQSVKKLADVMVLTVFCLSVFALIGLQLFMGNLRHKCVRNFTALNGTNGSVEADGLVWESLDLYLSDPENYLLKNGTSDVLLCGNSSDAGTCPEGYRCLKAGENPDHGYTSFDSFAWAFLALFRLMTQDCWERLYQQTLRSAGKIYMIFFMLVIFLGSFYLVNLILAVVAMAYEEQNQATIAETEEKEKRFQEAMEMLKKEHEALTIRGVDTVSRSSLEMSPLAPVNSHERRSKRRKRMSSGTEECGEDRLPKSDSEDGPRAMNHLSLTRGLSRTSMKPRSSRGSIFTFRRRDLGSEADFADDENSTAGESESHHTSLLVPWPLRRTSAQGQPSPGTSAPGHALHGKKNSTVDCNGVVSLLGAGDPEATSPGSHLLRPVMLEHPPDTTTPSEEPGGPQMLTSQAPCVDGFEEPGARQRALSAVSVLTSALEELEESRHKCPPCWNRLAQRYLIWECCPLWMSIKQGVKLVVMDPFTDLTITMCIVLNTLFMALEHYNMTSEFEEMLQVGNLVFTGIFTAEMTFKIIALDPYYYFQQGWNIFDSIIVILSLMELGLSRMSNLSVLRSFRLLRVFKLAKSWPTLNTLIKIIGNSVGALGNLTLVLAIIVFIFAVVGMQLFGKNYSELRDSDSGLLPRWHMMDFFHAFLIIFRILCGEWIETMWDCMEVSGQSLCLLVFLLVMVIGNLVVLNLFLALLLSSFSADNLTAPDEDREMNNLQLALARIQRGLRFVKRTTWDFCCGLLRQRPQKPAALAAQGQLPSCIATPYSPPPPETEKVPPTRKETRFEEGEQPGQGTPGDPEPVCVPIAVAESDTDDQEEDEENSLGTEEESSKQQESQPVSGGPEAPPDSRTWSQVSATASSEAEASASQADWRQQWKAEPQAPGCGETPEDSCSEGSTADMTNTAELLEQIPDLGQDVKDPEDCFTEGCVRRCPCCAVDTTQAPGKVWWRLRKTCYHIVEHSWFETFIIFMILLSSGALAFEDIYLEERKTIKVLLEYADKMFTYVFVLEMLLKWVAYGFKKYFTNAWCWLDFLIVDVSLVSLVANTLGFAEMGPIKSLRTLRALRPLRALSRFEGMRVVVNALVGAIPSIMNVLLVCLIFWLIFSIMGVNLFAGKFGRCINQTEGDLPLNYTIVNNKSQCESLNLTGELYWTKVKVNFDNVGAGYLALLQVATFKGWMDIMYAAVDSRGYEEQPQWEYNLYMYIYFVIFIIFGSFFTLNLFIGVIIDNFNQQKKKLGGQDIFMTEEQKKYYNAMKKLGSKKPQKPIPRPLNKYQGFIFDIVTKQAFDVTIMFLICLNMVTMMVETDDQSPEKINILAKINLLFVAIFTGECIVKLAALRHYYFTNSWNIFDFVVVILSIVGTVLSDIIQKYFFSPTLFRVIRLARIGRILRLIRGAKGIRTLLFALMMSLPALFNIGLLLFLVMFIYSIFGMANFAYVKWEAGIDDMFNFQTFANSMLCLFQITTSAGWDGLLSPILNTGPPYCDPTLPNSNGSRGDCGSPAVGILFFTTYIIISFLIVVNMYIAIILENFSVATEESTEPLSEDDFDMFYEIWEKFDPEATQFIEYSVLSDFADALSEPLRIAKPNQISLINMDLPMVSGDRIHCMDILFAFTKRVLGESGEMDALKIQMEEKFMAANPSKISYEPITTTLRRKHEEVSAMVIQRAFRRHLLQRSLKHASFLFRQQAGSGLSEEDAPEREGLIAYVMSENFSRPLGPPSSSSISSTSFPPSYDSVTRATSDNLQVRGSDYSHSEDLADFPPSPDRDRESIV

[9] = Volume of distribution at steady state in ICR (CD-1) mouse at 10 mg/kg, iv measured up to 1440 mins by LC-MS/MS analysis; assay type: ADME, organism-based; conditions: in vivo, read-out: Vdss
In short: (§3)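 Male ICR (CD-1) mice, 22 ± 2 g, given free base in DMSO/Solutol HS-15/0.9% NaCl (5/5/90) at 50 mg/kg PO or 10 mg/kg IV. Three mice per timepoint, 8 timepoints. Plasma taken by cardiac puncture at 10–1440 min (PO) or 3–1440 min (IV). Measured by LC-MS/MS, with parameters from noncompartmental analysis.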

Escherichia coli = assay: Antibacterial activity against Escherichia coli isolates by CLSI method; assay type: functional
hERG (KCNH2) = hERG (KCNH2) (Homo sapiens, UniProt Q12809); assay: Inhibition of recombinant human ERG expressed in CHO-K1 cells at 100 uM at -80 mV holding potential tail current by automated Qpatch clamp assay relative to control; assay type: ADME, cell-based; conditions: CHO-K1 cells expressing recombinant human ERG
CYP2D6 = CYP2D6 (Homo sapiens, UniProt P10635); assay: Inhibition of CYP2D6 (unknown origin) at 10 uM relative to control; assay type: ADME
Cytochrome P450 2B6 = Cytochrome P450 2B6 (Homo sapiens, UniProt P20813); assay: Inhibition of CYP2B6 (unknown origin); assay type: ADME
DNA gyrase [10] = molecular target: DNA gyrase (Staphylococcus aureus, UniProt P0A0K8+P20831, D83N); assay: Inhibition of Staphylococcus aureus DNA Gyrase D83N mutant assessed as reduction in supercoiling pBR322 DNA by measuring relaxation by bromophenol blue staining based TAE gel method
CYP2C19 = CYP2C19 (Homo sapiens, UniProt P33261); assay: Inhibition of CYP2C19 (unknown origin) at 10 uM relative to control; assay type: ADME
[11] = molecular target: Sodium channel protein type 5 subunit alpha (Homo sapiens, UniProt Q14524); assay: Activation of recombinant human Nav1.5 late expressed in human HEK293 cells assessed as activation of late current at 100 uM by automated Qpatch clamp assay relative to control; assay type: ADME, cell-based; conditions: hek293, 100 µM
Sequence of Sodium channel protein type 5 subunit alpha (Q14524 whole entry): as above

Topoisomerase IV = Topoisomerase IV (Staphylococcus aureus, UniProt P0C1S7+P0C1U9); assay: Inhibition of Staphylococcus aureus topoisomerase IV decatenation activity using kDNA as substrate by ethidium bromide/bromophenol blue staining based agarose gel electrophoresis analysis; assay type: protein-complex assay
HepaRG = assay: Cytotoxicity against human HepaRG cells at 100 uM by ATP depletion assay; assay type: cell-based
In short: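 An ATP depletion read-out in HepaRG cells gave cytotoxicity across 0.01–100 μM, reported as % cytotoxicity at 100 μM.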

Enterococcus faecalis = assay: Antibacterial activity against vancomycin-resistant Enterococcus faecalis by CLSI method; assay type: functional
Staphylococcus aureus [12] = assay: Antibacterial activity against Staphylococcus aureus ATCC 29213 by CLSI method; assay type: functional
DNA gyrase [13] = molecular target: DNA gyrase (Staphylococcus aureus, UniProt P0A0K8+P20831); assay: Inhibition of Staphylococcus aureus Gyrase supercoiling activity assessed as reduction in supercoiling pBR322 DNA by measuring relaxation by bromophenol blue staining based TAE gel method; assay type: protein-complex assay
Enterococcus faecium = assay: Antibacterial activity against vancomycin-resistant Enterococcus faecium by CLSI method; assay type: functional
[14] = Tmax in ICR (CD-1) mouse at 50 mg/kg, po measured up to 1440 mins by LC-MS/MS analysis; assay type: ADME, organism-based; conditions: in vivo; in short: as §3
[15] = Permeability of the compound from basolateral to apical side in human Caco-2 cells; assay type: ADME, cell-based; conditions: read-out: permeability; in short: as §2
Streptococcus pyogenes = assay: Antibacterial activity against Streptococcus pyogenes isolates by CLSI method; assay type: functional

## COc1ccc2ncc(F)c(C[C@H](O)[C@H]3OC[C@H](NCc4cc5c(nn4)OCCS5)CO3)c2n1
Nav1.5 (late current)
  inhibition at 100 µM: < 25%
[1]
  IC50: 202 µM
Staphylococcus aureus [2]
  MIC: 0.25 µg/mL (≈ 0.511 µM)
CYP2C9
  inhibition at 10 µM: > 50%
[3]
  Cmax: 7020 ng/mL
[4]
  half-life: 52 min
Klebsiella pneumoniae
  MIC50: > 64 µg/mL
Cytochrome P450 1A2
  IC50: > 10 µM
[5]
  inhibition: > 45%
[6]
  AUC(0-t) at 24 h: 5910 ng·h/mL
Cytochrome P450 2C8
  IC50: > 10 µM
[7]
  half-life: 94 min
[8]
  Activity: Dose-Dependent Effect
THP-1
  IC50: > 125 µM
Nav1.5
  inhibition at 100 µM: < 25%
[9]
  Vd: 1 L/kg
Escherichia coli
  MIC50: > 64 µg/mL
hERG (KCNH2)
  inhibition at 100 µM: < 25%
CYP2D6
  inhibition at 10 µM: > 50%
Cytochrome P450 2B6
  IC50: > 10 µM
DNA gyrase [10]
  IC50: 15 µM
CYP2C19
  inhibition at 10 µM: > 50%
[11]
  Activity: < 25%
Topoisomerase IV
  IC50: 3.5 µM
HepaRG
  Activity: 12%
Enterococcus faecalis
  MIC50: 0.25 µg/mL (≈ 0.511 µM)
  MIC90: 1 µg/mL (≈ 2.04 µM)
Staphylococcus aureus [12]
  MIC: 0.125 µg/mL (≈ 0.255 µM)
DNA gyrase [13]
  IC50: 0.22 µM
Enterococcus faecium
  MIC50: 0.25 µg/mL (≈ 0.511 µM)
  MIC90: 1 µg/mL (≈ 2.04 µM)
[14]
  Tmax: 10.2 min
[15]
  Papp B→A: 81.2 ×10⁻⁶ cm/s
Streptococcus pyogenes
  MIC50: 0.5 µg/mL (≈ 1.02 µM)
